Measured values as given in PMC8496415 (Translational Vision Science & Technology, 2021).

Assays:
axial elongation = settings: topical, chick; ref 25 (Thomson et al.); cited from earlier work
[1] = Maximum solubility / achievable concentration in solution; type: physicochemical
rat eyes = test: Histology and immunohistochemistry; type: in vivo; settings: once-daily 10% eye drop, 14 and 28 days
Procedure, shortened: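 Rats received 5 µL of 10% test compound drops once daily in one eye, PBS in the other. Eyes were taken at days 14 and 28, fixed overnight in 4% paraformaldehyde at 4°C, frozen and cut into 12 µm sections. Stains: H&E; cleaved caspase-3 (5% BSA block, primary 1:200 2 h, Alexa 488 secondary 1:400 1 h, DAPI) with caspase-3+ DAPI+ cells scored; TUNEL with DNase I-treated positive control. Mean ± SEM, two-way ANOVA/Sidak.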

Long Evans rat eyes = test: Clinical examination, OCT imaging and ERG after 28-day once-daily eye drop; type: in vivo
[2] = rat, once-daily 10% eye drop, 14 and 28 days

N[C@@H](Cc1ccc(O)c(O)c1)C(=O)O [levodopa]
EC50 for a reduction of axial elongation (axial elongation): 0.05%
Maximum concentration achievable ([1]; distilled water): 0.5%

CCOC(=O)[C@@H](N)Cc1ccc(O)c(O)c1 [etilevodopa]
Hematoxylin and eosin staining of retina (inflammation) (rat eyes): no infiltration of inflammatory cells, fibrosis or morphological changes
Number of cleaved caspase-3+ DAPI+ cells vs control (apoptosis) (rat eyes): no statistically significant change
TUNEL staining (apoptosis) (rat eyes): no TUNEL^+ DAPI^+ cells observed
Rat behavior (activity levels, aggression, feeding pattern, weight gain) (Long Evans rat eyes; 28-day once-daily topical 10%): no obvious changes in rat behavior
ERG A- and B-wave amplitude vs control eyes (Long Evans rat eyes; [2]): no statistically significant difference in A- or B-wave amplitudes
OCT retinal structure (Long Evans rat eyes; [2]): did not demonstrate any qualitative structural changes
Maximum solubility ([1]; PBS, pH 7.4): 10%
